Experimental data taken from ChEMBL document CHEMBL3351628, “2,4,5-Trisubstituted thiazole derivatives: a novel and potent class of non-nucleoside inhibitors of wild type and mutant HIV-1 reverse transcriptase” (Eur J Med Chem, 2014).
pIC50: −log10 of the molar value. Calls of active or inactive are those of the source. The rule behind the calls is not given here.

Legend:
[1] = system: Human immunodeficiency virus 1; assay: Antiviral activity against HIV1 harboring reverse transcriptase K103N/P225H double mutant infected in HEK293T cells transfected with plasmid VSV-G/pNL4-3.luc.R-E- assessed as inhibition of viral replication after 48 hrs by luciferase reporter gene assay; format: functional, organism-based, HEK-293T; conditions: Human immunodeficiency virus 1, HEK-293T, 48 h
In short: (§1)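 VSV-G-pseudotyped single-cycle virus: VSVG plasmid plus env-deficient pNL4-3.luc.R⁻E⁻ vector (wild type or RT-mutant) co-transfected into HEK 293T by calcium phosphate. Medium changed at 16 h, supernatant collected 48 h post-transfection, normalised by p24 ELISA to 0.2 ng p24/mL. HEK 293T targets seeded a day ahead; compound added 15 min before virus. Cells lysed 48 h post-infection, luciferase read. IC50 from dose–infectivity curves.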

[2] = system: Human immunodeficiency virus 1; assay: Antiviral activity against HIV1 harboring reverse transcriptase K103N/P225H double mutant infected in HEK293T cells transfected with plasmid VSV-G/pNL4-3.luc.R-E- assessed as inhibition of viral replication after 48 hrs by luciferase reporter gene assay relative HIV1; format: functional, HEK-293T
[3] = system: Human immunodeficiency virus 1; assay: Antiviral activity against HIV1 harboring reverse transcriptase K103N/G190A double mutant infected in HEK293T cells transfected with plasmid VSV-G/pNL4-3.luc.R-E- assessed as inhibition of viral replication after 48 hrs by luciferase reporter gene assay; format: functional, organism-based, HEK-293T; conditions: Human immunodeficiency virus 1, HEK-293T, 48 h; in short: as §1
[4] = system: Human immunodeficiency virus 1; assay: Antiviral activity against HIV1 harboring reverse transcriptase K103N/G190A double mutant infected in HEK293T cells transfected with plasmid VSV-G/pNL4-3.luc.R-E- assessed as inhibition of viral replication after 48 hrs by luciferase reporter gene assay relative HIV1; format: functional, HEK-293T
[5] = system: Human immunodeficiency virus 1; assay: Antiviral activity against HIV1 harboring reverse transcriptase K103N/V108I double mutant infected in HEK293T cells transfected with plasmid VSV-G/pNL4-3.luc.R-E- assessed as inhibition of viral replication after 48 hrs by luciferase reporter gene assay; format: functional, organism-based, HEK-293T; conditions: Human immunodeficiency virus 1, HEK-293T, 48 h; in short: as §1
[6] = system: Human immunodeficiency virus 1; assay: Antiviral activity against HIV1 harboring reverse transcriptase K103N/V108I double mutant infected in HEK293T cells transfected with plasmid VSV-G/pNL4-3.luc.R-E- assessed as inhibition of viral replication after 48 hrs by luciferase reporter gene assay relative HIV1; format: functional, HEK-293T
[7] = Retention time of the compound by HPLC analysis; format: physicochemical
[8] = system: Human immunodeficiency virus 1; assay: Antiviral activity against HIV1 infected in 293T cells assessed as time of 50% failure; format: functional
[9] = system: Human immunodeficiency virus 1; assay: Antiviral activity against wild type HIV1 infected in HEK293T cells transfected with plasmid VSV-G/pNL4-3.luc.R-E- assessed as inhibition of viral replication after 48 hrs by luciferase reporter gene assay; format: functional, organism-based, HEK-293T; conditions: for pIC50: Human immunodeficiency virus 1, HEK-293T, 48 h, read-out: IC50; in short: as §1
[10] = system: HEK-293T; assay: Cytotoxicity against HEK293T cells at 10 uM after 48 hrs; format: cell-based; conditions: human
In short: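 HEK 293T cells incubated 48 h with compound at final 10 μM under the antiviral culture conditions, without virus. Viability read with a cell proliferation assay kit.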

[11] = system: Human immunodeficiency virus 1; assay: Antiviral activity against HIV1 harboring reverse transcriptase K103N mutant infected in HEK293T cells transfected with plasmid VSV-G/pNL4-3.luc.R-E- assessed as inhibition of viral replication after 48 hrs by luciferase reporter gene assay; format: functional, organism-based, HEK-293T; conditions: Human immunodeficiency virus 1, HEK-293T, 48 h; in short: as §1
[12] = system: Human immunodeficiency virus 1; assay: Antiviral activity against HIV1 harboring reverse transcriptase K103N mutant infected in HEK293T cells transfected with plasmid VSV-G/pNL4-3.luc.R-E- assessed as inhibition of viral replication after 48 hrs by luciferase reporter gene assay relative HIV1; format: functional, HEK-293T
[13] = system: Human immunodeficiency virus 1; assay: Antiviral activity against HIV1 harboring reverse transcriptase Y181C mutant infected in HEK293T cells transfected with plasmid VSV-G/pNL4-3.luc.R-E- assessed as inhibition of viral replication after 48 hrs by luciferase reporter gene assay; format: functional, organism-based, HEK-293T; conditions: Human immunodeficiency virus 1, HEK-293T, 48 h; in short: as §1
[14] = system: Human immunodeficiency virus 1; assay: Antiviral activity against HIV1 harboring reverse transcriptase Y181C mutant infected in HEK293T cells transfected with plasmid VSV-G/pNL4-3.luc.R-E- assessed as inhibition of viral replication after 48 hrs by luciferase reporter gene assay relative HIV1; format: functional, HEK-293T
[15] = system: Human immunodeficiency virus 1; assay: Antiviral activity against HIV1 harboring reverse transcriptase […]/K103N double mutant infected in HEK293T cells transfected with plasmid VSV-G/pNL4-3.luc.R-E- assessed as inhibition of viral replication after 48 hrs by luciferase reporter gene assay; format: functional, organism-based, HEK-293T; conditions: Human immunodeficiency virus 1, HEK-293T, 48 h; in short: as §1
[16] = system: Human immunodeficiency virus 1; assay: Antiviral activity against HIV1 harboring reverse transcriptase […]/K103N double mutant infected in HEK293T cells transfected with plasmid VSV-G/pNL4-3.luc.R-E- assessed as inhibition of viral replication after 48 hrs by luciferase reporter gene assay relative HIV1; format: functional, HEK-293T
[17] = system: Human immunodeficiency virus 1; assay: Antiviral activity against HIV1 harboring reverse transcriptase Y188L mutant infected in HEK293T cells transfected with plasmid VSV-G/pNL4-3.luc.R-E- assessed as inhibition of viral replication after 48 hrs by luciferase reporter gene assay; format: functional, organism-based, HEK-293T; conditions: Human immunodeficiency virus 1, HEK-293T, 48 h; in short: as §1
[18] = system: Human immunodeficiency virus 1; assay: Antiviral activity against HIV1 harboring reverse transcriptase Y188L mutant infected in HEK293T cells transfected with plasmid VSV-G/pNL4-3.luc.R-E- assessed as inhibition of viral replication after 48 hrs by luciferase reporter gene assay relative HIV1; format: functional, HEK-293T
[19] = system: Human immunodeficiency virus 1; assay: Antiviral activity against HIV1 at 10 uM; format: functional, organism-based

Row | Structure (SMILES) | pIC50 [1] | fold change (FC) [2] | pIC50 [3] | fold change (FC) [4] | pIC50 [5] | fold change (FC) [6] | Retention_time [7] | Time [8] | pIC50 [9] | Activity [10] | pIC50 [11] | fold change (FC) [12] | pIC50 [13] | fold change (FC) [14] | pIC50 [15] | fold change (FC) [16] | pIC50 [17] | fold change (FC) [18] | inhibition [19] | IC50 ([9]; hek-293t)
1 | COc1ccc(CNc2nc(-c3ccc(F)cc3F)c(Cc3ccccc3)s2)cc1 | 5.44 | 56.1 | 6.40 | 6.3 | 5.74 | 28.8 | 17.37 min | 8.6 h | 7.19 | Non-toxic | 6.39 | 6.4 | 5.84 | 22.8 | 5.27 | 83.8 | < 5.00 | >156 |  | 
2 | COc1ccc(CNc2nc(-c3ccccc3F)c(Cc3ccccc3)s2)cc1 | 5.32 | 77.6 | 6.80 | 2.6 | 5.33 | 76.3 | 24.29 min | 8.6 h | 7.21 | Non-toxic | 6.27 | 8.7 | 5.90 | 20.3 | 5.28 | 84.5 | < 5.00 | >161 |  | 
3 | COc1ccc(-c2nc(N(C)C)sc2Cc2ccccc2)cc1 |  |  |  |  |  |  | 35.28 min |  |  | Non-toxic |  |  |  |  |  |  |  |  | inactive | Not Active
4 | COc1ccc(CNc2nc(-c3ccccc3Cl)c(Cc3ccccc3)s2)cc1 | 6.11 | 17 | 5.38 | 90.9 | 6.09 | 17.8 | 26.43 min | 9 h | 7.34 | Non-toxic | 6.62 | 5.2 | 6.10 | 17.2 | 5.29 | 111 | < 5.00 | >217 |  | 
